In the experiment the target is Signal transducer and activator of transcription 3 (Homo sapiens) (UniProt P40763). Put plainly: Inhibition of STAT3C-mediated transcription in human Hs578T cells at 1 uM after 24 hrs by luciferase reporter gene assay. In kind it is cell-based. To be noted: Hs-578T. In outline:
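HS578T cells co-transfected with a constitutively active STAT3 (STAT3C) expression vector and the APRE-Luc reporter. Treated at 1 μM for 24 h, with JAK2 inhibitor AZD1480 for comparison. Luciferase measured; mean ± SD of triplicates.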
For orientation: In a reporter assay the amount or activity of a reporter protein is the signal.

Molecules are shown by their SMILES. Calls of active or inactive are those of the source. No cut-off for these calls is given here.

Signal transducer and activator of transcription 3 (Homo sapiens), sequence (P40763 whole entry): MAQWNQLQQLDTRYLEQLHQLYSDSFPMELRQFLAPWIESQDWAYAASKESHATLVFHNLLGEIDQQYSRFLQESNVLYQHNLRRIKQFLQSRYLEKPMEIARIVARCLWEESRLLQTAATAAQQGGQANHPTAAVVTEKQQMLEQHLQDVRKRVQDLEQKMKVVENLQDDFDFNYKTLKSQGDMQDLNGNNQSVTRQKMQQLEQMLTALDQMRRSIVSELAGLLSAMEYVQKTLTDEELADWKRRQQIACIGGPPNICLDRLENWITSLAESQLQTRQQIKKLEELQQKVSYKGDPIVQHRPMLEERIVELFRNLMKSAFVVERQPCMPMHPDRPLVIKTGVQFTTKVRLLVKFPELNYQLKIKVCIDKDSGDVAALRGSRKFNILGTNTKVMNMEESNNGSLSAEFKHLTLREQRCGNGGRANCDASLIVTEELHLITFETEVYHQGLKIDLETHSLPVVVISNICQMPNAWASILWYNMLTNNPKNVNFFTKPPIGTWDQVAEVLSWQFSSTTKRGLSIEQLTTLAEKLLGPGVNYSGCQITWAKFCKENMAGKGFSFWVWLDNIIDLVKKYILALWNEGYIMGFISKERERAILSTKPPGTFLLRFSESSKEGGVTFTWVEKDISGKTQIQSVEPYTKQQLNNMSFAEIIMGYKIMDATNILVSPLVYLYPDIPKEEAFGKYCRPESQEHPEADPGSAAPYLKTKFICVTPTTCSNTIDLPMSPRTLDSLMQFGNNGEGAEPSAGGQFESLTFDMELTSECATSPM

In the case of `Cc1cc(Nc2nc(N[C@@H](C)c3ncc(F)cn3)ncc2Cl)[nH]n1`, the inhibition entry is “Active”.

The values above are taken from ChEMBL document CHEMBL3352378, “Novel carbazole inhibits phospho-STAT3 through induction of protein-tyrosine phosphatase PTPN6” (J Med Chem, 2014).
